In data set [1] the target is T1, Transient receptor potential cation channel subfamily V member 3 (Homo sapiens) (UniProt Q8NET8).
T1 sequence (whole entry): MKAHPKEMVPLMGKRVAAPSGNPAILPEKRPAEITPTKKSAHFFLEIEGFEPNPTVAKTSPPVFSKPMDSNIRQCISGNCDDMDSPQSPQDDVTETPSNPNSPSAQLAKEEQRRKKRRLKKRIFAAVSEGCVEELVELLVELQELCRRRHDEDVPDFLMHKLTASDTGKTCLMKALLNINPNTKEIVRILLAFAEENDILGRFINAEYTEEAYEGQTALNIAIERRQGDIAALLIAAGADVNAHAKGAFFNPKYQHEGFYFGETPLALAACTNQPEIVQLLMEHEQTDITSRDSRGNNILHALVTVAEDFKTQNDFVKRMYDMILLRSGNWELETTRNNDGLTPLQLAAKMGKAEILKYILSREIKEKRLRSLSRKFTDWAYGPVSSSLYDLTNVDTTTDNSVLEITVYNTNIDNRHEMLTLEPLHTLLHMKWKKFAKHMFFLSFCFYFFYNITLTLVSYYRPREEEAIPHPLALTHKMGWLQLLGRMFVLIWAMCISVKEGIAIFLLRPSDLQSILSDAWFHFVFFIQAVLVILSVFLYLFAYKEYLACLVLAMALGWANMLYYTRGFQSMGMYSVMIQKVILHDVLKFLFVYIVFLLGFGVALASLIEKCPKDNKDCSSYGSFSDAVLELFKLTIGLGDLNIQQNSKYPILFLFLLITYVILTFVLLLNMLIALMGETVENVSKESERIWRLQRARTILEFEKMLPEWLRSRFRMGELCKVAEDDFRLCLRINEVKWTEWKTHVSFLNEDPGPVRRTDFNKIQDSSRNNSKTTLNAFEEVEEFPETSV
As to the kind of experiment: Antagonist activity at human TRPV3 expressed in recombinant HEK293 cells assessed as inhibition of 2-APB induced calcium flux by FLIPR analysis. It counts as cell-based. Summed up: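 HEK293 cells stably expressing human TRPV3 (I25V variant), plated the day before in DMEM + 10% FBS at 37 °C, 5% CO2. Calcium 4 dye loaded in Ca/Mg-free HEPES D-PBS pH 7.4 for 1–2 h at room temperature. Compound dilutions added with 3 min baseline, then 2-APB at 60 µM final; Ca2+ flux read 3 min on FLIPR. Kb from at least duplicates, averaged across independent runs.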
Background: Calcium assays in cells follow changes in intracellular calcium, usually with a dye or a luminescent sensor.

In data set [2] the test system is Liver microsome. The experiment in a line: Unbound intrinsic clearance in rat liver microsomes after 5 hrs by LC-MS/MS analysis. It counts as ADME. A digest of the protocol:
(§1)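 Microsomal stability run in an automated high-throughput plate format. Intrinsic clearance corrected for nonspecific microsomal binding using measured unbound fraction (fu,mic), reported as unbound Clint in L/h/kg.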
Background: Liver microsomes are vesicles of endoplasmic reticulum, rich in cytochrome P450 enzymes.

Data set [3] relates to Liver microsome. The experiment in a line: Unbound intrinsic clearance in human liver microsomes after 5 hrs by LC-MS/MS analysis. Type of data set: ADME. Summed up:
as §1

Data set [4] is filed under the species Rattus norvegicus. The experiment in a line: Cardiotoxicity in rat assessed as increase in cardiac contractility at plasma concentration of 4.7 ug/ml. It counts as toxicity, organism-based.
The species named for data set [5] is Rattus norvegicus. The experiment in a line: Cardiotoxicity in rat assessed as increase in mean arterial pressure. It counts as toxicity, organism-based, Artery. The settings on record: in vivo.
The target of data set [6] is T2, Nuclear receptor subfamily 1 group I member 2 (Homo sapiens, UniProt O75469).
T2 sequence (O75469 whole entry): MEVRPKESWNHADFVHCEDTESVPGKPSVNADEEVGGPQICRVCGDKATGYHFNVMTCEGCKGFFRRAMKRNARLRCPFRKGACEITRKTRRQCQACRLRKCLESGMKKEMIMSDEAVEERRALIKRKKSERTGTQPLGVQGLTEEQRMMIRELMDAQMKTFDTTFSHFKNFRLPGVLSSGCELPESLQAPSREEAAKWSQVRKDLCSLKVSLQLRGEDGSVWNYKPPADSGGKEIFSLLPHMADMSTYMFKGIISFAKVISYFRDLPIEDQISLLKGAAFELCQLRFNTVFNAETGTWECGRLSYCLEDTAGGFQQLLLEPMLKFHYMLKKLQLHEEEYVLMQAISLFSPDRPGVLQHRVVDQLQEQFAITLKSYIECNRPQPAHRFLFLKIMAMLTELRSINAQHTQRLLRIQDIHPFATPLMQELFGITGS
The experiment in a line: Activation of human PXR. Type of data set: ADME. To be noted: human.

Molecules are shown by their SMILES.

Broadly, the Kb is the affinity of an antagonist, worked out from how it opposes an agonist. Consider `O[C@H](c1ccccn1)[C@]1(c2cccc(OC(F)(F)F)c2)C[C@@H](O)C1`, for which, in data set [1], the Kb turned out to be 80 nM. In addition, the figures for the CL free in the data set with Liver microsome [2] and in the data set with Liver microsome [3] were 217 mL/min/kg and 120 mL/min/kg, respectively. Further, the Activity entry in the data set listed under Rattus norvegicus [4] is reported as “Non-toxic”; in the data set filed under Rattus norvegicus [5] it was “Non-toxic”; in data set [6], “Not Active”.
In the case of `O[C@H](c1ccccn1)[C@]1(c2ccc(Cl)c(Cl)c2)CCO1`, the Kb in data set [1] amounted to 150 nM. Also, the CL free with Liver microsome [2] stood at 50 mL/min/kg; in the data set on Liver microsome [3], 67 mL/min/kg.
For `C[C@@]1(c2ccc(OC(F)(F)F)cc2)C[C@@](O)(c2ccccn2)CO1` (single isomer, unassigned), in that order: 1120 nM, 333 mL/min/kg and 67 mL/min/kg.
For `OC(c1ncccc1F)C1(c2ccc(Cl)c(Cl)c2)CCC1` (racemic) the same measures were 610 nM, 3000 mL/min/kg and 833 mL/min/kg.
For `CC(O)(c1ccccn1)C1(c2ccc(Cl)c(Cl)c2)CCC1` (racemic) the same measures were 3400 nM, 6330 mL/min/kg and 1670 mL/min/kg.
Consider `C[C@]1(O)C[C@@](c2ccc(C(F)(F)F)cc2)([C@H](O)c2ccccn2)C1`, for which, in data set [1], the Kb came out at 840 nM. Besides, the CL free in the data set with Liver microsome [2] was 150 mL/min/kg; with Liver microsome [3], 50 mL/min/kg. In addition, the results for the Activity entry (in the data set filed under Rattus norvegicus [4]; in the data set filed under Rattus norvegicus [5]; in data set [6]) were “Non-toxic”, “Non-toxic” and “Not Active”, respectively.
In the case of `O[C@H](c1ccccn1)[C@@]1(c2ccc(Cl)c(Cl)c2)CCO1`, the antagonist dissociation constant (Kb) in data set [1] was 380 nM. Moreover, the CL free with Liver microsome [2] is 1000 mL/min/kg; in the data set on Liver microsome [3], 217 mL/min/kg.
`OC(c1ccc(F)cn1)C1(c2ccc(Cl)c(Cl)c2)CCC1` (racemic): the Kb in data set [1] turned out to be 910 nM. In addition, the values for the CL free in the data set with Liver microsome [2] and with Liver microsome [3] were 3170 mL/min/kg and 767 mL/min/kg, respectively.
For `O[C@H](c1ccccn1)C1(c2ccc(OC(F)(F)F)cc2)CCC1`, in that order: 140 nM, 1050 mL/min/kg and 333 mL/min/kg.
For `O[C@H](c1ccccn1)C1(c2ccc(Cl)c(Cl)c2)CC(F)(F)C1`, in that order: 80 nM, 850 mL/min/kg and 250 mL/min/kg.
Consider `OC(c1cc(F)ccn1)C1(c2ccc(Cl)c(Cl)c2)CCC1` (racemic), for which the Kb in data set [1] amounted to 640 nM. Moreover, the CL free in the data set with Liver microsome [2] came out at 3850 mL/min/kg; with Liver microsome [3] it was 533 mL/min/kg.
`O[C@H](c1ccccn1)[C@]1(c2cc(C(F)(F)F)ccn2)C[C@H](O)C1`: the Kb in data set [1] stood at 270 nM. Further, the results for the CL free in the data set with Liver microsome [2] and in the data set on Liver microsome [3] were 50 mL/min/kg and 33 mL/min/kg, respectively. The Activity result in the data set listed under Rattus norvegicus [4] is on record as “Non-toxic”; in the data set filed under Rattus norvegicus [5] it was “Non-toxic”; in data set [6] it was “Not Active”.
Regarding `O[C@H](c1ccccn1)[C@]1(c2ccc(C(F)(F)F)cc2)C[C@H](O)C1`, the Kb in data set [1] came out at 2240 nM. Besides, the CL free in the data set with Liver microsome [2] and in the data set on Liver microsome [3] was 50 mL/min/kg throughout. The Activity entry in the data set filed under Rattus norvegicus [4] is recorded as “Non-toxic”; in the data set listed under Rattus norvegicus [5], “Non-toxic”; in data set [6] it was “Not Active”.
Turning to `OC(c1ccccn1)C1(c2ccc(Cl)c(Cl)c2)CCOC1` (stereo not given), the Kb in data set [1] worked out at 630 nM. Besides, the results for the CL free in the data set on Liver microsome [2] and in the data set on Liver microsome [3] were 983 mL/min/kg and 417 mL/min/kg, respectively.
Take `O[C@H](c1ccccn1)[C@]1(c2ccc(C(F)(F)F)cc2)C[C@@H](O)C1`: in data set [1], the Kb worked out at 1870 nM. Also, the CL free with Liver microsome [2] came to 50 mL/min/kg; with Liver microsome [3], 33 mL/min/kg. For the same molecule, the Activity entry in the data set filed under Rattus norvegicus [4] is listed as “Non-toxic”; in the data set filed under Rattus norvegicus [5], “Non-toxic”; in data set [6], “Not Active”.
Turning to `C[C@]1(O)C[C@@](c2cccc(OC(F)(F)F)c2)([C@H](O)c2ccccn2)C1`, the Kb in data set [1] was 280 nM. For the same molecule, the CL free with Liver microsome [2] was 200 mL/min/kg; in the data set with Liver microsome [3] it was 167 mL/min/kg. In addition, the results for the Activity result (in the data set listed under Rattus norvegicus [4]; in the data set filed under Rattus norvegicus [5]; in data set [6]) were “Non-toxic”, “Non-toxic” and “Not Active”, respectively.
`C[C@]1(c2ccc(OC(F)(F)F)cc2)C[C@@](O)(c2ccccn2)CO1`: the Kb in data set [1] was 2460 nM. Further, the CL free in the data set on Liver microsome [2] stood at 150 mL/min/kg; in the data set with Liver microsome [3], 120 mL/min/kg.
As to `O[C@H](c1ccccn1)[C@]1(c2cccc(C(F)(F)F)c2)C[C@@H](O)C1`, in data set [1], the Kb turned out to be 210 nM. Further, the figures for the CL free with Liver microsome [2] and with Liver microsome [3] were 100 mL/min/kg and 50 mL/min/kg, respectively. The Activity entry in the data set filed under Rattus norvegicus [4] is given as “Non-toxic”; in the data set listed under Rattus norvegicus [5] it was “Non-toxic”; in data set [6], “Not Active”.
With `O[C@H](c1ncccn1)C1(c2ccc(Cl)c(Cl)c2)CCC1`, the Kb in data set [1] stood at 370 nM. In addition, the CL free in the data set with Liver microsome [2] came out at 833 mL/min/kg; in the data set on Liver microsome [3], 267 mL/min/kg.
For `OC(c1ccccn1)C1(c2ccc(C(F)(F)F)cc2)CNC1` (stereo not given) the same measures were 6680 nM, 50 mL/min/kg and 33 mL/min/kg.
For `O[C@]1(c2ccccn2)CC[C@H](c2ccc(C(F)(F)F)cc2)C1` the same measures were 540 nM, 1430 mL/min/kg and 333 mL/min/kg.
For `O[C@H](c1ccccn1)C1(c2cccc(OC(F)(F)F)c2)CCC1`, in that order: 80 nM, 1720 mL/min/kg and 2220 mL/min/kg.
Take `CN1CC(c2ccc(C(F)(F)F)cc2)(C(O)c2ccccn2)C1` (stereo not given): the Kb in data set [1] was found to be 6630 nM. Besides, the CL free in the data set with Liver microsome [2] was 120 mL/min/kg; with Liver microsome [3] it was 50 mL/min/kg.
As to `O[C@H](c1ccccn1)[C@]1(c2ccc(Cl)c(Cl)c2)CCCO1`, the Kb in data set [1] came out at 470 nM.
Consider `O[C@@]1(c2ccccn2)CC[C@@H](c2ccc(C(F)(F)F)cc2)C1`, for which the Kb in data set [1] came out at 240 nM. The CL free in the data set on Liver microsome [2] turned out to be 2520 mL/min/kg; with Liver microsome [3] it was 150 mL/min/kg.
For `OC(c1ccccn1)C1(c2ccc(Cl)c(Cl)c2)COC1` (stereo not given), in that order: 7370 nM, 417 mL/min/kg and 130 mL/min/kg.
For `OC(c1ncccn1)C1(c2ccc(OC(F)(F)F)cc2)CCC1` (racemic), in that order: 1540 nM, 483 mL/min/kg and 100 mL/min/kg.
Regarding `C[C@@]1(c2ccc(OC(F)(F)F)cc2)C[C@](O)(c2ccccn2)CO1`, the Kb in data set [1] is 1710 nM. Besides, the CL free in the data set on Liver microsome [2] came out at 383 mL/min/kg; in the data set with Liver microsome [3], 217 mL/min/kg.
For `O[C@@]1(c2ccccn2)CC[C@H](c2ccc(C(F)(F)F)cc2)C1`, in that order: 610 nM, 350 mL/min/kg and 400 mL/min/kg.
For `OC(c1ccccn1)C1(c2ccccc2OC(F)(F)F)CCC1` (racemic), in that order: 550 nM, 1830 mL/min/kg and 1230 mL/min/kg.
For `O[C@H](c1ccccn1)[C@@]1(c2ccc(Cl)c(Cl)c2)CCCO1`, the Kb in data set [1] came to 43 nM. Further, the CL free with Liver microsome [2] came out at 2980 mL/min/kg; in the data set on Liver microsome [3] it was 383 mL/min/kg.
`O[C@]1(c2ccccn2)CC[C@@H](c2ccc(C(F)(F)F)cc2)C1`: the Kb in data set [1] was determined as 130 nM. The CL free in the data set with Liver microsome [2] stood at 7670 mL/min/kg; in the data set with Liver microsome [3] it was 383 mL/min/kg.

For the origin of these results see ChEMBL document CHEMBL3826935, “Synthesis and Pharmacology of (Pyridin-2-yl)methanol Derivatives as Novel and Selective Transient Receptor Potential Vanilloid 3 Antagonists” (J Med Chem, 2016).
